ChEMBL document CHEMBL3526048, “In vitro metabolism of rivoglitazone, a novel peroxisome proliferator-activated receptor γ agonist, in rat, monkey, and human liver microsomes and freshly isolated hepatocytes” (Drug Metab Dispos, 2011)

What was measured:
[1] = Drug level in po dosed monkey liver microsomes treated with [14C]-rivoglitazone; type: ADME, organism-based, Macaca mulatta; conditions: rhesus monkey, in vivo
[2] = tested on: Plasma; test: Drug level in po dosed monkey plasma treated with [14C]-rivoglitazone; type: ADME, organism-based, Macaca mulatta; conditions: rhesus monkey, in vivo
[3] = Drug level in po dosed monkey bile treated with [14C]-rivoglitazone; type: ADME, organism-based, Macaca mulatta; conditions: rhesus monkey, in vivo
[4] = Retention time of the compound by LC-MS/MS analysis; type: physicochemical
Method in brief: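 LC-MS/MS used a YMC-Pack ODS-A column (1.5 × 150 mm, 5 μm) at 30°C, 0.1 ml/min. Mobile phase was water and acetonitrile, each with 0.01% TFA. Gradient: 12→60% B over 30 min, →90% B over 5 min, hold 5 min. Detection was UV 220 nm with positive ESI Q-TOF (capillary 3300 V, cone 45 V), collision energy 20 eV and xenon as collision gas.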

[5] = tested on: Hepatocyte; test: Drug level in rat hepatocytes treated with [14C]-rivoglitazone at 30 uM after 3 hrs by radio-HPLC/LC-MS/MS analysis in presence of NADPH-generating system and NADPH-generating system/SAM; type: ADME, cell-based
[6] = tested on: Hepatocyte; test: Drug level in human hepatocytes treated with [14C]-rivoglitazone at 30 uM after 3 hrs by radio-HPLC/LC-MS/MS analysis in presence of NADPH-generating system and NADPH-generating system/SAM; type: ADME, cell-based
[7] = Drug level in cynomolgus monkey liver microsomes treated with [14C]-rivoglitazone at 20 uM after 2 hrs by radio-HPLC/LC-MS/MS analysis in presence of NADPH-generating system and NADPH-generating system/SAM; type: ADME, Macaca fascicularis
Method in brief: (§1)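 Pooled male liver microsomes (1 mg/ml protein; rat from 94 Sprague-Dawley, monkey from 8 cynomolgus, human from 23 donors) were incubated with [¹⁴C]rivoglitazone (20 μM). Buffer: 10 mM potassium phosphate (pH 7.4). Cofactors: NADPH-generating system (2 mM NADP⁺, 20 mM G6P, 2 U/ml G6PDH, 10 mM MgCl₂), with or without 2 mM SAM. Incubation 2 h at 37°C with shaking; controls lacked NADPH system and SAM alone. Acetonitrile stop, radio-HPLC plus LC-MS.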

[8] = tested on: Liver microsome; test: Drug level in Sprague-Dawley rat liver microsomes treated with [14C]-rivoglitazone at 20 uM after 2 hrs by radio-HPLC/LC-MS/MS analysis in presence of NADPH-generating system and NADPH-generating system/SAM; type: ADME; method in brief: as §1
[9] = tested on: Liver microsome; test: Drug level in human liver microsomes treated with [14C]-rivoglitazone at 20 uM after 2 hrs by radio-HPLC/LC-MS/MS analysis in presence of NADPH-generating system and NADPH-generating system/SAM; type: ADME; method in brief: as §1
[10] = molecular target: Cytochrome P450 3A5 (Homo sapiens, UniProt P20815); test: Activity of human CYP3A5 expressed in microsomes isolated from baculovirus infected insect cell assessed as enzyme-mediated compound formation treated with [14C]-rivoglitazone at 20 uM after 2 hrs by radio-HPLC/LC-MS/MS analysis in presence of NADPH-generating system and NADPH-generating system/SAM; type: ADME
Chain of Cytochrome P450 3A5 (P20815 whole entry): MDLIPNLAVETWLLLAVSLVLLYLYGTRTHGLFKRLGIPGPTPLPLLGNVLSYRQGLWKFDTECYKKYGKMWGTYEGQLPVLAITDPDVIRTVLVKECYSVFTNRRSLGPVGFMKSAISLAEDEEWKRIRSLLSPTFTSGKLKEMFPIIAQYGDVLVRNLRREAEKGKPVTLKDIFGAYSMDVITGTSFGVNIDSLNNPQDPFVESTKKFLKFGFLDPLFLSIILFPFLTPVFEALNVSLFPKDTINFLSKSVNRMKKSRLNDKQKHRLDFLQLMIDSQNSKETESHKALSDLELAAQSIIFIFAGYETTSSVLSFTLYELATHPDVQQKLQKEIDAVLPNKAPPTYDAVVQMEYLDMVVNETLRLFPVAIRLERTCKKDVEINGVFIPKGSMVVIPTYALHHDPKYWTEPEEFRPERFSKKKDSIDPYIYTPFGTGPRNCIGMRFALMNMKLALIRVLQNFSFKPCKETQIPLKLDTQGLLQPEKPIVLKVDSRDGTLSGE
Method in brief: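 cDNA-expressed human CYP3A5 in baculovirus-insect-cell microsomes (1 mg/ml protein) was incubated with [¹⁴C]rivoglitazone (20 μM) in 50 mM potassium phosphate (pH 7.4) or 100 mM Tris-HCl (pH 7.5). NADPH-generating system: 2 mM NADP⁺, 20 mM glucose 6-phosphate, 2 units/ml G6PDH, 10 mM MgCl₂. Incubation ran 2 h at 37°C with shaking; insect-cell control supersomes served as control. Acetonitrile stop, supernatant concentrated, then radio-HPLC, LC-MS and LC-MS/MS.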

[11] = molecular target: Cytochrome P450 3A4 (Homo sapiens, UniProt P08684); test: Activity of human CYP3A4 expressed in microsomes isolated from baculovirus infected insect cell assessed as enzyme-mediated compound formation treated with [14C]-rivoglitazone at 20 uM after 2 hrs by radio-HPLC/LC-MS/MS analysis in presence of NADPH-generating system and NADPH-generating system/SAM; type: ADME
Chain of Cytochrome P450 3A4 (P08684 whole entry): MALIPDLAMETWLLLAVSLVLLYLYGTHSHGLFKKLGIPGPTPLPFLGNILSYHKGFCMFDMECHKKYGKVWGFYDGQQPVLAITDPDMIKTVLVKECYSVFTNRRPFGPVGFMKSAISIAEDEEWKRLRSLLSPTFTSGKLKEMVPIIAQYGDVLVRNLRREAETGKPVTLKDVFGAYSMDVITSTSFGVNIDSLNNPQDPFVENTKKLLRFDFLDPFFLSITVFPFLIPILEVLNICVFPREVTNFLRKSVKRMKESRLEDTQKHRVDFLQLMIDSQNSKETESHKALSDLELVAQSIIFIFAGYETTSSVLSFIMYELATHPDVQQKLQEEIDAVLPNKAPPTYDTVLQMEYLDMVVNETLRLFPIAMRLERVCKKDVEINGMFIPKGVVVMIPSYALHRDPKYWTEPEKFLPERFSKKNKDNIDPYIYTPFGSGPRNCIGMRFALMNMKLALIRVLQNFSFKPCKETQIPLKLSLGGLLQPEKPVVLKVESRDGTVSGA

[12] = molecular target: Cytochrome P450 2D6 (Homo sapiens, UniProt P10635); test: Activity of human CYP2D6 expressed in microsomes isolated from baculovirus infected insect cell assessed as enzyme-mediated compound formation treated with [14C]-rivoglitazone at 20 uM after 2 hrs by radio-HPLC/LC-MS/MS analysis in presence of NADPH-generating system and NADPH-generating system/SAM; type: ADME
Chain of Cytochrome P450 2D6 (P10635 whole entry): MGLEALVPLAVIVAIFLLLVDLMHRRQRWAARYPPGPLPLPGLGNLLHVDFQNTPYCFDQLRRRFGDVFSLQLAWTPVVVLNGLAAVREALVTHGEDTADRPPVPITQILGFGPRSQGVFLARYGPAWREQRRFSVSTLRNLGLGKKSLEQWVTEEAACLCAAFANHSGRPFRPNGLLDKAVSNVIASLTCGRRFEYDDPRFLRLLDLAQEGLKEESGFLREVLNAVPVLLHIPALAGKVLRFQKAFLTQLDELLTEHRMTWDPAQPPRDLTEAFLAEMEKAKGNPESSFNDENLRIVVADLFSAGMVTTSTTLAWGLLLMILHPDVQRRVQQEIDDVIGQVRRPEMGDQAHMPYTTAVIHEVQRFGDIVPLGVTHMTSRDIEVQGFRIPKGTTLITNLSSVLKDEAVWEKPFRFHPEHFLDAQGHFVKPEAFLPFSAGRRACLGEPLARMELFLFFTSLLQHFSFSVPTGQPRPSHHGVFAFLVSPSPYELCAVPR

[13] = molecular target: Cytochrome P450 2C19 (Homo sapiens, UniProt P33261); test: Activity of human CYP2C19 expressed in microsomes isolated from baculovirus infected insect cell assessed as enzyme-mediated compound formation treated with [14C]-rivoglitazone at 20 uM after 2 hrs by radio-HPLC/LC-MS/MS analysis in presence of NADPH-generating system and NADPH-generating system/SAM; type: ADME
Chain of Cytochrome P450 2C19 (P33261 whole entry): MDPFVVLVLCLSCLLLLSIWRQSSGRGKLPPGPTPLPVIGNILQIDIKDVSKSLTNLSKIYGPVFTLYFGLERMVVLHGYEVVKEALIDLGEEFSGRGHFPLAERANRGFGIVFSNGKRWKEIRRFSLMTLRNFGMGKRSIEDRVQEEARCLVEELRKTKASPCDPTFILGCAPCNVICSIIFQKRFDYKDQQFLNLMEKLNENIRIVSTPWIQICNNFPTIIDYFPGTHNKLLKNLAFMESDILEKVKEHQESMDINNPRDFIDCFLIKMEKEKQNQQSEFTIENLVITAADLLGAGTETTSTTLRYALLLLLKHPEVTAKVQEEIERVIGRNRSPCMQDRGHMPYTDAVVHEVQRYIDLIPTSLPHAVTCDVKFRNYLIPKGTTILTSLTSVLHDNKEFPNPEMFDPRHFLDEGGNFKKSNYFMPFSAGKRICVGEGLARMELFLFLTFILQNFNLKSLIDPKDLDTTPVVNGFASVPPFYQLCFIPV
Method in brief: (§2)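 Baculovirus/insect-cell microsomes expressing single human CYPs, 1 mg/ml protein, with 50 mM potassium phosphate (pH 7.4) or 100 mM Tris-HCl (pH 7.5). NADPH-generating system: 2 mM NADP⁺, 20 mM glucose 6-phosphate, 2 units/ml G6PDH, 10 mM MgCl₂. [¹⁴C]rivoglitazone at 20 μM, 2 h at 37°C with shaking. Control used insect-cell control supersomes. Stopped with acetonitrile; supernatant concentrated under nitrogen; metabolites analysed by radio-HPLC, LC-MS and LC-MS/MS.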

[14] = molecular target: Cytochrome P450 2C9 (Homo sapiens, UniProt P11712); test: Activity of human CYP2C9 expressed in microsomes isolated from baculovirus infected insect cell assessed as enzyme-mediated compound formation treated with [14C]-rivoglitazone at 20 uM after 2 hrs by radio-HPLC/LC-MS/MS analysis in presence of NADPH-generating system and NADPH-generating system/SAM; type: ADME
Chain of Cytochrome P450 2C9 (P11712 whole entry): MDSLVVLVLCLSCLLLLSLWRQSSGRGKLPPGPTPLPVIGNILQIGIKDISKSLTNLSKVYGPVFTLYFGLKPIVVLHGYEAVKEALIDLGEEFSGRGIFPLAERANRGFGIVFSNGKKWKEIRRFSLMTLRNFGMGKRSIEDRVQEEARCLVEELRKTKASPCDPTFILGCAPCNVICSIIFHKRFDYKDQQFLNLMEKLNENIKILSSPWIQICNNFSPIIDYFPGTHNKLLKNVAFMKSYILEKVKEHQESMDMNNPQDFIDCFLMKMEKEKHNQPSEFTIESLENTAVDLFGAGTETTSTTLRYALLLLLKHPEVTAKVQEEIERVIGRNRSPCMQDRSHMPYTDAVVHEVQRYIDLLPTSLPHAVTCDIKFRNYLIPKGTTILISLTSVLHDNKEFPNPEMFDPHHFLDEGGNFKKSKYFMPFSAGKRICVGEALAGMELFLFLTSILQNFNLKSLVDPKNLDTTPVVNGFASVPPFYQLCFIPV

[15] = molecular target: T1, Cytochrome P450 2C8 (Homo sapiens, UniProt P10632); test: Activity of human CYP2C8 expressed in microsomes isolated from baculovirus infected insect cell assessed as enzyme-mediated compound formation treated with [14C]-rivoglitazone at 20 uM after 2 hrs by radio-HPLC/LC-MS/MS analysis in presence of NADPH-generating system and NADPH-generating system/SAM; type: ADME; method in brief: as §2
T1 sequence (P10632 whole entry): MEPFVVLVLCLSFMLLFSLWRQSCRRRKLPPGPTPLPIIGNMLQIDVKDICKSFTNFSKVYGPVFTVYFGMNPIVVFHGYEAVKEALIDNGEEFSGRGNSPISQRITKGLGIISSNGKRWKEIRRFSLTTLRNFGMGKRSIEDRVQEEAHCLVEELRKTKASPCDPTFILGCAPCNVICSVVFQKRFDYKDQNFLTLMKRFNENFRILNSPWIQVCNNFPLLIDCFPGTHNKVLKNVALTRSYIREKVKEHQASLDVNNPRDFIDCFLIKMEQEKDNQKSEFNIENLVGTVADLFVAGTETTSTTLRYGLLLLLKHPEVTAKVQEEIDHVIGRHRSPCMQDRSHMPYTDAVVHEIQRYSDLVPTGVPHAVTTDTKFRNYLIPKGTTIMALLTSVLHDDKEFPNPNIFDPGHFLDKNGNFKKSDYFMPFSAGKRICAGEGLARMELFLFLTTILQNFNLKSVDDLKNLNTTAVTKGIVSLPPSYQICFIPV

[16] = molecular target: T2, Cytochrome P450 1A2 (Homo sapiens, UniProt P05177); test: Activity of human CYP1A2 expressed in microsomes isolated from baculovirus infected insect cell assessed as enzyme-mediated compound formation treated with [14C]-rivoglitazone at 20 uM after 2 hrs by radio-HPLC/LC-MS/MS analysis in presence of NADPH-generating system and NADPH-generating system/SAM; type: ADME; method in brief: as §2
T2 sequence (P05177 whole entry): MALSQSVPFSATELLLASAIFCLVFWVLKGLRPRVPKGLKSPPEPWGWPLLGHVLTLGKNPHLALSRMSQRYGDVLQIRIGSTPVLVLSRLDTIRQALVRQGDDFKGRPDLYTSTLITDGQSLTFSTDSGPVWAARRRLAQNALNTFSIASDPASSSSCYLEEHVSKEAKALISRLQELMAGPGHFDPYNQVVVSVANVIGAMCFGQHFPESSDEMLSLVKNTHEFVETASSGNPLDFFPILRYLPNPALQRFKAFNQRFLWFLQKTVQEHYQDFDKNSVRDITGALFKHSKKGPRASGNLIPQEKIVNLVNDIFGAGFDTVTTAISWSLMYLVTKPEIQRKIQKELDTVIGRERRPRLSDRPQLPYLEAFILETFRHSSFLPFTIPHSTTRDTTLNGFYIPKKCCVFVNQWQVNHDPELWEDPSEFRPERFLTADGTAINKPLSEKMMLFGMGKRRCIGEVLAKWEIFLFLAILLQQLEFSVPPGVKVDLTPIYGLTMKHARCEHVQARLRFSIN

Compound: COc1ccc2nc(COc3ccc(CC4SC(=O)NC4=O)cc3)[nH]c2c1 (stereo unspecified)
- Drug metabolism [1]: metabolite_detected
- Drug metabolism [2]: metabolite_detected
- Drug metabolism [3]: metabolite_detected
- Retention_time [4]: 20.9 min
- Drug metabolism [5]: metabolite_detected
- Drug metabolism [6]: metabolite_detected
- Drug metabolism [7]: metabolite_detected
- Drug metabolism [8]: metabolite_detected
- Drug metabolism [9]: metabolite_detected
- Drug metabolism [10]: metabolite_detected
- Drug metabolism [11]: metabolite_detected
- Drug metabolism [12]: metabolite_detected
- Drug metabolism [13]: metabolite_detected
- Drug metabolism [14]: metabolite_detected
- Drug metabolism [15]: metabolite_detected
- Drug metabolism [16]: metabolite_detected
